Results reported in ChEMBL document CHEMBL1144450 (J Med Chem, 2005).

Tests used:
[1] = Percentage of nitric oxide released by the compound when incubated in phosphate buffer solution at pH 7.4, 37 degree C for 1.5 h; assay type: functional
Method in brief: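 The compound was incubated in PBS at pH 7.4 and 37 °C for 1.5 h. Nitric oxide was quantified as nitrite by the Griess reaction. Release is expressed as percent of a theoretical maximum of 2 mol NO per mol compound, SEM, n = 3.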

[2] = Percentage of nitric oxide released upon incubation in the presence of pig liver esterase in phosphate buffer solution at pH 7.4, 37 degree C for 1.5 h; assay type: functional
Method in brief: (§1)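 Pig liver esterase was added at 2 equiv (1 mol compound : 2 mol esterase) in PBS at pH 7.4, 37 °C, 1.5 h. Nitrite from NO was measured by the Griess reaction. Release is given as percent of a theoretical 2 mol NO per mol compound, SEM, n = 3.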

[3] = tested on: Rattus norvegicus; assay: In vivo antiinflammatory activity after 3 hr of oral administration was determined using rat carrageenan induced paw edema model; assay type: functional; settings: read-out: ID50 (the source's name)
Method in brief: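 Carrageenan-induced foot paw edema in rats, with the test compound and reference drugs given orally. Activity is expressed as ID50 in mg/kg.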

[4] = Percentage of nitric oxide released upon incubation in the presence of guinea pig serum in PBS pH 7.4, 37 degree C for 1.5 h; assay type: functional; design: concentration or dose not given beside the values
Method in brief: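 Test compound (2.0 × 10-4 mmol) was incubated with 260 µL guinea pig serum in PBS at pH 7.4, 37 °C, for 1.5 h. Nitrite was determined by the Griess reaction. Release is given as percent of a theoretical maximum of 2 mol NO per mol compound, SEM, n = 3.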

[5] = biological target: T1, Prostaglandin G/H synthase 1 (Ovis aries, UniProt P05979); assay: In vitro inhibitory concentration against COX-1 enzyme
T1 sequence (P05979 whole entry): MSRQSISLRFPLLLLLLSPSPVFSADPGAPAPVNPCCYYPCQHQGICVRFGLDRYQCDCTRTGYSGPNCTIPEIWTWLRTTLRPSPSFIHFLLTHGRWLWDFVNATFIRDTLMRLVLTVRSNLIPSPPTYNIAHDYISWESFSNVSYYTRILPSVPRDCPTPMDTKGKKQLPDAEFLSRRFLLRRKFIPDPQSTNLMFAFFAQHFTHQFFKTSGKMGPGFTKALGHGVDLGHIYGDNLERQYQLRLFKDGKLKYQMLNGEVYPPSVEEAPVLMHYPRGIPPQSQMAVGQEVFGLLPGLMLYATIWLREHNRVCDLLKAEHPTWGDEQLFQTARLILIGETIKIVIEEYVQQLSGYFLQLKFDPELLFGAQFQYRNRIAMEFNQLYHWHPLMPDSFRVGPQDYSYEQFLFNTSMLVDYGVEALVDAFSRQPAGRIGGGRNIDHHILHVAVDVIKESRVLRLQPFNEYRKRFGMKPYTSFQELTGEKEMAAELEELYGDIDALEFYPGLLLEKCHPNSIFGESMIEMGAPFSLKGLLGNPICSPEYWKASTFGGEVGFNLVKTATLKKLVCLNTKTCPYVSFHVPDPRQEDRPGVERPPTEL

[6] = Percentage of nitric oxide released by the compound when incubated in the presence of pig liver esterase in phosphate buffer solution at pH 7.4, 37 degree C for 1.5 h; assay type: functional; method in brief: as §1

IC50 [5]	Compound	Activity [1]	Activity [2]	ED50 [3]	Activity [4]	Activity [6]
> 100 µM	COc1ccc2c(c1)c(CC(=O)OCO/N=[N+](\[O-])N(C)C)c(C)n2C(=O)c1ccc(Cl)cc1	14.3%	16.9%	5.9 mg/kg	86.3%	
> 100 µM	CC(=O)Oc1ccccc1C(=O)OCO/N=[N+](\[O-])N(C)C	15.4%	19.1%	151 mg/kg	81.6%	
> 100 µM	CC(C)Cc1ccc(C(C)C(=O)OCO/N=[N+](\[O-])N2CCCC2)cc1 (centres undefined)	14.9%	16.3%	66.8 mg/kg	89.2%	
> 100 µM	COc1ccc2c(c1)c(CC(=O)OCO/N=[N+](\[O-])N1CCCC1)c(C)n2C(=O)c1ccc(Cl)cc1	15.1%	16.3%	10.7 mg/kg	89.1%	

Second part, the compound before the results:

Compound	IC50 [5]	Activity [1]	Activity [2]	ED50 [3]	Activity [4]	Activity [6]
COc1ccc2c(c1)c(CC(=O)O)c(C)n2C(=O)c1ccc(Cl)cc1 [INDOMETHACIN]				4.2 mg/kg		
CC(C)Cc1ccc(C(C)C(=O)O)cc1 (centres undefined) [IBUPROFEN]				67.4 mg/kg		
CC(=O)Oc1ccccc1C(=O)OCO/N=[N+](\[O-])N1CCCC1	> 100 µM	14.8%		182 mg/kg	88.9%	18.5%
[O-]/[N+](=N\O)N1CCCC1		94%				
CC(C)Cc1ccc(C(C)C(=O)OCO/N=[N+](\[O-])N(C)C)cc1 (centres undefined)	> 100 µM	16.1%	17.3%	62.3 mg/kg	93.6%	
CN(C)/[N+]([O-])=N/O		95.2%				
